ChEMBL document CHEMBL5303300, “EUbOPEN Chemogenomics Library - Multiplex” (2023)
Several values for one entry are separate records, joined by “and”; a condition that tells them apart may be missing. Identical values can stand only once.

System: Fibroblast
Assay: Multiplex assay against human fibroblast
Format: toxicity, cell-based
Details: number of replicates 2
Procedure, shortened: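 At seeding, live cells were stained with Hoechst33342, BioTracker Green Microtubule Cytoskeleton Dye, MitoTracker Red and Annexin V Alexa Fluor 680. After compound addition they were imaged on a CQ1 microscope at 37°C and 5% CO2, and CellPathfinder machine-learning gating sorted them into Hoechst high-intensity objects or normal cells, with normal cells further split into healthy, pyknosed or fragmented nuclei and pyknosed cells into mitotic or apoptotic. Tubulin, mitochondrial-mass and membrane-permeability phenotypes are given as per cents of cells with healthy nuclei.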

[1] = 12 h, 1 µM, compound concentration 1 uM
[2] = 12 h, 10 µM, compound concentration 10 uM
[3] = 24 h, 1 µM, compound concentration 1 uM
[4] = 24 h, 10 µM, compound concentration 10 uM
[5] = 48 h, 1 µM, compound concentration 1 uM
[6] = 48 h, 10 µM, compound concentration 10 uM

Question: CC(C)S(=O)(=O)c1ccccc1Nc1nc(N[C@@H]2CCCN(CCCCCCCNC(=O)COc3cccc4c3C(=O)N(C3CCC(=O)N(C)C3=O)C4=O)C2)ncc1Cl (stereo partly specified) was tested. Which “Population Apoptotic (%)” value [1] did it give?
Answer: 58% and 50%

Question: And the “Population Fragmented Nuclei (%)” value [1]?
Answer: 7% and 16%

Question: What about the “Population Healthy Nuclei (%)” value [1] of the same compound?
Answer: 50% and 56%

Question: And the “Population Hoechst High Intensity Objects (%)” value [1]?
Answer: 0% and 1%

Question: And the “Population Membrane Permeable-Phenotype (%)” value [1]?
Answer: 10% and 9%

Question: What about the “Population Mitochondria Different-Phenotype (%)” value [1] of the same compound?
Answer: 5% and 6%

Question: And the “Population Mitotic Cells (%)” value [1]?
Answer: 41% and 49%

Question: What about the “Population Normal (%)” value [1] of the same compound?
Answer: 100% and 98%

Question: What about the “Population Pyknosed Nuclei (%)” value [1] of the same compound?
Answer: 42% and 27%

Question: What about the “Population Tubulin-Different-Phenotype (%)” value [1] of the same compound?
Answer: 58% and 39%

Question: And the “Total Cell Count” value [1]?
Answer: 178 and 249

Question: And the “Population Apoptotic (%)” value [2]?
Answer: 63% and 51%

Question: And the “Population Fragmented Nuclei (%)” value [2]?
Answer: 9% and 14%

Question: And the “Population Healthy Nuclei (%)” value [2]?
Answer: 42% and 36%

Question: And the “Population Hoechst High Intensity Objects (%)” value [2]?
Answer: 0%

Question: And the “Population Membrane Permeable-Phenotype (%)” value [2]?
Answer: 33% and 29%

Question: And the “Population Mitochondria Different-Phenotype (%)” value [2]?
Answer: 24% and 26%

Question: What about the “Population Mitotic Cells (%)” value [2] of the same compound?
Answer: 36% and 49%

Question: And the “Population Normal (%)” value [2]?
Answer: 100% and 99%

Question: What about the “Population Pyknosed Nuclei (%)” value [2] of the same compound?
Answer: 47% and 48%

Question: What about the “Population Tubulin-Different-Phenotype (%)” value [2] of the same compound?
Answer: 24% and 17%

Question: And the “Total Cell Count” value [2]?
Answer: 191 and 207

Question: And the “Population Apoptotic (%)” value [3]?
Answer: 81% and 86%

Question: And the “Population Fragmented Nuclei (%)” value [3]?
Answer: 16% and 21%

Question: What about the “Population Healthy Nuclei (%)” value [3] of the same compound?
Answer: 39% and 36%

Question: What about the “Population Hoechst High Intensity Objects (%)” value [3] of the same compound?
Answer: 0%

Question: What about the “Population Membrane Permeable-Phenotype (%)” value [3] of the same compound?
Answer: 13% and 8%

Question: What about the “Population Mitochondria Different-Phenotype (%)” value [3] of the same compound?
Answer: 6% and 5%

Question: What about the “Population Mitotic Cells (%)” value [3] of the same compound?
Answer: 18% and 14%

Question: What about the “Population Normal (%)” value [3] of the same compound?
Answer: 99% and 100%

Question: What about the “Population Pyknosed Nuclei (%)” value [3] of the same compound?
Answer: 43% and 42%

Question: And the “Population Tubulin-Different-Phenotype (%)” value [3]?
Answer: 25% and 18%

Question: And the “Total Cell Count” value [3]?
Answer: 189 and 238

Question: And the “Population Apoptotic (%)” value [4]?
Answer: 76% and 74%

Question: What about the “Population Fragmented Nuclei (%)” value [4] of the same compound?
Answer: 15% and 16%

Question: And the “Population Healthy Nuclei (%)” value [4]?
Answer: 37% and 28%

Question: What about the “Population Hoechst High Intensity Objects (%)” value [4] of the same compound?
Answer: 0%

Question: And the “Population Membrane Permeable-Phenotype (%)” value [4]?
Answer: 20% and 9%

Question: And the “Population Mitochondria Different-Phenotype (%)” value [4]?
Answer: 52% and 73%

Question: And the “Population Mitotic Cells (%)” value [4]?
Answer: 23% and 25%

Question: And the “Population Normal (%)” value [4]?
Answer: 99%

Question: What about the “Population Pyknosed Nuclei (%)” value [4] of the same compound?
Answer: 47% and 55%

Question: What about the “Population Tubulin-Different-Phenotype (%)” value [4] of the same compound?
Answer: 50% and 36%

Question: And the “Total Cell Count” value [4]?
Answer: 193 and 186

Question: And the “Population Apoptotic (%)” value [5]?
Answer: 86% and 96%

Question: What about the “Population Fragmented Nuclei (%)” value [5] of the same compound?
Answer: 15% and 24%

Question: And the “Population Healthy Nuclei (%)” value [5]?
Answer: 46% and 36%

Question: What about the “Population Hoechst High Intensity Objects (%)” value [5] of the same compound?
Answer: 0% and 1%

Question: What about the “Population Membrane Permeable-Phenotype (%)” value [5] of the same compound?
Answer: 19% and 21%

Question: And the “Population Mitochondria Different-Phenotype (%)” value [5]?
Answer: 4% and 6%

Question: And the “Population Mitotic Cells (%)” value [5]?
Answer: 13% and 3%

Question: What about the “Population Normal (%)” value [5] of the same compound?
Answer: 100% and 98%

Question: What about the “Population Pyknosed Nuclei (%)” value [5] of the same compound?
Answer: 38%

Question: What about the “Population Tubulin-Different-Phenotype (%)” value [5] of the same compound?
Answer: 24% and 27%

Question: What about the “Total Cell Count” value [5] of the same compound?
Answer: 178 and 207

Question: And the “Population Apoptotic (%)” value [6]?
Answer: 85% and 88%

Question: And the “Population Fragmented Nuclei (%)” value [6]?
Answer: 14% and 22%

Question: And the “Population Healthy Nuclei (%)” value [6]?
Answer: 35% and 28%

Question: And the “Population Hoechst High Intensity Objects (%)” value [6]?
Answer: 1%

Question: What about the “Population Membrane Permeable-Phenotype (%)” value [6] of the same compound?
Answer: 7% and 16%

Question: And the “Population Mitochondria Different-Phenotype (%)” value [6]?
Answer: 37% and 27%

Question: And the “Population Mitotic Cells (%)” value [6]?
Answer: 14% and 11%

Question: What about the “Population Normal (%)” value [6] of the same compound?
Answer: 98%

Question: And the “Population Pyknosed Nuclei (%)” value [6]?
Answer: 50% and 49%

Question: What about the “Population Tubulin-Different-Phenotype (%)” value [6] of the same compound?
Answer: 70% and 53%

Question: And the “Total Cell Count” value [6]?
Answer: 184 and 191

Question: Which results are given for CS(=O)(=O)c1ccc(C(=O)Nc2cccc(COc3ccc(Br)cc3CN3CCC[C@H](O)C3)c2)c(Cl)c1.O=CO?
Answer: Population Healthy Nuclei (%) [1]: 71% and 60%; Population Hoechst High Intensity Objects (%) [1]: 0%; Population Mitotic Cells (%) [1]: 55% and 58%; Population Pyknosed Nuclei (%) [1]: 17% and 22%; Total Cell Count [1]: 200 and 202; Population Healthy Nuclei (%) [2]: 52% and 60%; Population Hoechst High Intensity Objects (%) [2]: 0%; Population Mitotic Cells (%) [2]: 49% and 62%; Population Pyknosed Nuclei (%) [2]: 18%; Total Cell Count [2]: 221 and 338; Population Healthy Nuclei (%) [3]: 72% and 64%; Population Hoechst High Intensity Objects (%) [3]: 0%; Population Mitotic Cells (%) [3]: 38% and 53%; Population Pyknosed Nuclei (%) [3]: 21%; Total Cell Count [3]: 214 and 180; Population Healthy Nuclei (%) [4]: 50% and 65%; Population Hoechst High Intensity Objects (%) [4]: 0%; Population Mitotic Cells (%) [4]: 35% and 26%; Population Pyknosed Nuclei (%) [4]: 21% and 12%; Total Cell Count [4]: 261 and 390; Population Healthy Nuclei (%) [5]: 73% and 72%; Population Hoechst High Intensity Objects (%) [5]: 0%; Population Mitotic Cells (%) [5]: 20% and 29%; Population Pyknosed Nuclei (%) [5]: 12%; Total Cell Count [5]: 198 and 185; Population Healthy Nuclei (%) [6]: 54% and 63%; Population Hoechst High Intensity Objects (%) [6]: 0%; Population Mitotic Cells (%) [6]: 10% and 9%; Population Pyknosed Nuclei (%) [6]: 7%; Total Cell Count [6]: 285 and 416
